The record followed here is ChEMBL document CHEMBL1152807 (J Med Chem, 2009).

The source made the active and inactive calls.

The target in one series is Phosphodiesterase 4 (Homo sapiens, UniProt P27815+Q08499+Q07343+Q08493). The series can be described thus: Inhibition of human PDE4. It is filed as protein assay. A digest of the protocol: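 PDE4 enzyme was isolated from U937 cells, following a previously reported method.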
A further series relates to PBMC. As to the kind of experiment: Inhibition of TNFalpha production in LPS-stimulated human PBMC preincubated before LPS challenge measured after 4 hrs by enzyme immunoassay. It is filed as functional, cell-based.
Another series has as its system Blood. The series can be described thus: Inhibition of TNFalpha production in LPS-stimulated human whole blood preincubated before LPS challenge measured after 4 hrs by enzyme immunoassay. In kind it is functional, tissue-based.
Series [1] has as its system Rattus norvegicus. As to the kind of experiment: Antiinflammatory activity in po dosed BN rat late airway inflammatory model assessed as inhibition of ovalbumin-induced cell infiltration in bronchoalveolar lavage fluid measured 48 hrs after ovalbumin challenge. It is filed as functional. The following applies: Lung.
Series [2] can be described thus: Ratio of IC50 for TNFalpha production in LPS-stimulated human whole blood to IC50 for TNFalpha production in LPS-stimulated human PBMC. In kind it is functional.
Series [3] can be described thus: Volume of distribution at steady state in rat at 5 mg/kg, iv. On the set-up: dose 5 mg/kg, route intravenous. It is filed as ADME, organism-based. As to conditions: in vivo, read-out: Vdss. The method in brief: (§1)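 Pharmacokinetics were determined in female rats after oral and intravenous administration.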
A short description of series [4]: Clearance in rat at 5 mg/kg, iv. In kind it is ADME, organism-based. The following applies: in vivo. On the set-up: dose 5 mg/kg, route intravenous. The method in brief:
as §1

The target of another series is Cytochrome P450 2D6 (Homo sapiens, UniProt P10635). As to the kind of experiment: Inhibition of CYP2D6. In kind it is ADME.
In the next series the target is Cytochrome P450 2C19 (Homo sapiens, UniProt P33261). The series can be described thus: Inhibition of CYP2C19. In kind it is ADME.
A further series deals with Cytochrome P450 2C9 (Homo sapiens, UniProt P11712). As to the kind of experiment: Inhibition of CYP2C9. It is filed as ADME.
Series [5] is described as follows: Cmax in rat at 10 mg/kg, po. Also noted: dose 10 mg/kg, route oral. As to conditions: in vivo. In kind it is ADME, organism-based. A digest of the protocol:
as §1

A short description of series [6]: AUC in rat at 10 mg/kg, po. As to conditions: plasma. In kind it is ADME, organism-based. Also noted: dose 10 mg/kg, route oral. The method in brief: as §1
Series [7] can be described thus: Oral bioavailability in rat at 10 mg/kg. It is filed as ADME, organism-based. The following applies: in vivo. A digest of the protocol:
as §1

For series [8], the system named is Rattus norvegicus. The series can be described thus: Antiinflammatory activity in po dosed rat assessed as inhibition of LPS-induced TNFalpha production. It is filed as functional. A digest of the protocol:
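Rat in vivo model: rats were dosed orally and TNF-α production was induced with LPS. Inhibition of TNF-α production was measured and an ED50 was determined.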

The nature of series [9]: Cmax in rat at 5 mg/kg, iv. It is filed as ADME, organism-based. Also noted: dose 5 mg/kg, route intravenous. The following applies: in vivo. A digest of the protocol: as §1
Series [10] can be described thus: Half life in rat at 5 mg/kg, iv. As to conditions: in vivo. In kind it is ADME, organism-based. Also noted: dose 5 mg/kg, route intravenous. The method in brief: as §1
Series [11] is described as follows: Protein binding in human plasma. As to conditions: read-out: PPB (converted). In kind it is ADME, cell-free.
A further series addresses Cytochrome P450 3A4 (Homo sapiens, UniProt P08684). As to the kind of experiment: Inhibition of CYP3A4. In kind it is ADME.
In series [12] the test system is Rattus norvegicus. As to the kind of experiment: Antiinflammatory activity in rat assessed as inhibition of LPS-induced TNFalpha production at 0.01 mg/kg, po. It is filed as functional, organism-based. Also noted: dose 0.01 mg/kg.
In a further series the target is T1, Cytochrome P450 1A2 (Homo sapiens, UniProt P05177).
T1 sequence (P05177 whole entry): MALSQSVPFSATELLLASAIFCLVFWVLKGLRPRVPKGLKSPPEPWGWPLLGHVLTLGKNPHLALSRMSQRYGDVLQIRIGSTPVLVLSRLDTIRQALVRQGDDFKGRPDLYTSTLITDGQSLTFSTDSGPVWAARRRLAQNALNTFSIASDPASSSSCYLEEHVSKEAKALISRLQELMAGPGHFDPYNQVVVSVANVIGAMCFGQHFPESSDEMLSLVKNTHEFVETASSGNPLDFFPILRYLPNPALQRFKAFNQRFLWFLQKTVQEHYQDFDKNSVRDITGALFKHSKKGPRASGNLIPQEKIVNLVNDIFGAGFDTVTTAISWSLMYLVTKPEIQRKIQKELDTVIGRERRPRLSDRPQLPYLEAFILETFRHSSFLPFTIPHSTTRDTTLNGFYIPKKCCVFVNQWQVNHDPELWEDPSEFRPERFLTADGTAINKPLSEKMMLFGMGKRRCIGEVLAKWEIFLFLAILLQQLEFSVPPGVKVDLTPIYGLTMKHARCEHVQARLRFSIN
As to the kind of experiment: Inhibition of CYP1A2. It is filed as ADME.

Series [13] has as its system Rattus norvegicus. The series can be described thus: Antiinflammatory activity in po dosed rat assessed as inhibition of LPS-induced neutrophilia in bronchoalveolar lavage fluid. The following applies: Lung. In kind it is functional. A digest of the protocol:
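Rat in vivo model: rats were dosed orally and neutrophilia was induced with LPS. Neutrophils were counted in bronchoalveolar lavage fluid and an ED50 for inhibition was determined.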

A short description of series [14]: Metabolic stability in human microsomes assessed as half life. It is filed as ADME, Microsome.
Series [15] in a line: AUC in rat at 5 mg/kg, iv. In kind it is ADME, organism-based. On the set-up: dose 5 mg/kg, route intravenous. As to conditions: plasma. A digest of the protocol: as §1
The nature of series [16]: Half life in rat at 10 mg/kg, po. It is filed as ADME, organism-based. On the set-up: dose 10 mg/kg, route oral. The following applies: in vivo. A digest of the protocol: as §1

Cytochrome P450 2C19, sequence (P33261 whole entry): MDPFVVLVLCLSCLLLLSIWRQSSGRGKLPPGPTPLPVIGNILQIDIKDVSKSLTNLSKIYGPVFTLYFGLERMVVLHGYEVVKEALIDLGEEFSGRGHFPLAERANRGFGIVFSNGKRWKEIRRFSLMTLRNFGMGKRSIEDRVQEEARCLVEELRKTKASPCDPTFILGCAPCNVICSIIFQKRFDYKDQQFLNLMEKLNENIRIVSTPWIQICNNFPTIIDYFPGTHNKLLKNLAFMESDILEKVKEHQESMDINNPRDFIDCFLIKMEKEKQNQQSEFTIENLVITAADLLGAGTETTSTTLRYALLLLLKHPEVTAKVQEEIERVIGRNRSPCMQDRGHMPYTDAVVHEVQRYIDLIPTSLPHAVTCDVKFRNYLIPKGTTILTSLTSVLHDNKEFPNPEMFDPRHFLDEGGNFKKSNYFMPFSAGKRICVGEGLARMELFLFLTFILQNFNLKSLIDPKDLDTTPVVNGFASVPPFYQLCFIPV
Cytochrome P450 2C9, sequence (P11712 whole entry): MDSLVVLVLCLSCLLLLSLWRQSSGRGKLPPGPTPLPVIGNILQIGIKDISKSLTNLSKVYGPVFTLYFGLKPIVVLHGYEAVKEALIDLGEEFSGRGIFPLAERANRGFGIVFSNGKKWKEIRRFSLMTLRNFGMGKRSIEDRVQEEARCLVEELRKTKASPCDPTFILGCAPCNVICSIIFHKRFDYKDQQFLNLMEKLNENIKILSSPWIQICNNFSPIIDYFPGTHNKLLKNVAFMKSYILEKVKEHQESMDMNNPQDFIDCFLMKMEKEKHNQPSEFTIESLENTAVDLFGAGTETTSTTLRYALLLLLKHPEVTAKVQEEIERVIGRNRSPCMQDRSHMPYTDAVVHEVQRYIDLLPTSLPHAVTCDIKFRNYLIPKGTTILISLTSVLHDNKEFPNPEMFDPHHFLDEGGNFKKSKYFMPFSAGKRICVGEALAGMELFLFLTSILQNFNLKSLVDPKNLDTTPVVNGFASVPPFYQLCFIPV
Cytochrome P450 3A4, sequence (P08684 whole entry): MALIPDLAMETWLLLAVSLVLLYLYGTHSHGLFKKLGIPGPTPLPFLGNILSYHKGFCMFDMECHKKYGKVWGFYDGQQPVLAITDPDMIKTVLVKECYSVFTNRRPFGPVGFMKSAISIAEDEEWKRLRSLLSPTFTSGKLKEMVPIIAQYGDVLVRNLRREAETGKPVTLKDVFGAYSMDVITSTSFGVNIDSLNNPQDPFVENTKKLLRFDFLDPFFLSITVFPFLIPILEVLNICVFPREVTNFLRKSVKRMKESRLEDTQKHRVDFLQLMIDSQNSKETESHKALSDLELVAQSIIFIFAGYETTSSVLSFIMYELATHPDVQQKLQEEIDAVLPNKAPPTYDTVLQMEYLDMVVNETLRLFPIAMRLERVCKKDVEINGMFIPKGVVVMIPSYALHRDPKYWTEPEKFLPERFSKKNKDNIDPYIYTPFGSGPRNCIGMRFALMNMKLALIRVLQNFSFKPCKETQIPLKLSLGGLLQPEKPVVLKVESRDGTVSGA
Cytochrome P450 2D6, sequence (P10635 whole entry): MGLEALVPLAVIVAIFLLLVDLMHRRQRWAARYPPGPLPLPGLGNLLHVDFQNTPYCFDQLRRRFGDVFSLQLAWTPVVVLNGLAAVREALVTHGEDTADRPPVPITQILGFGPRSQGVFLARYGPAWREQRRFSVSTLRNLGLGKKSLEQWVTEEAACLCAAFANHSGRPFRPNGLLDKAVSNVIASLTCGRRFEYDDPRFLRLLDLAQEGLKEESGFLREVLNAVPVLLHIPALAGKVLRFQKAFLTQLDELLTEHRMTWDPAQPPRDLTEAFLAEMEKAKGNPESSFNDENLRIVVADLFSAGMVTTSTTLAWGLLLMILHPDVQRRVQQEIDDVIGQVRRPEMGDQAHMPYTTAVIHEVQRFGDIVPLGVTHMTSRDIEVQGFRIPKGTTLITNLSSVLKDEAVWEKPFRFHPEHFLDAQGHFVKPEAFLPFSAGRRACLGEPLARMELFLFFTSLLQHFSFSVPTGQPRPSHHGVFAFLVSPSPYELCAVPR

In turn, `COc1ccc(C(CC#N)N2C(=O)c3ccccc3C2=O)cc1OC1CCCC1` (stereo unspecified) registered an IC50 on Phosphodiesterase 4 of 340 nM.

Turning to `CCOc1cc(C(CS(C)(=O)=O)N2C(=O)c3cccc(O)c3C2=O)ccc1OC` (racemic), the IC50 against Phosphodiesterase 4 came to 820 nM; in the series on PBMC, 1470 nM.

`CCOc1cc(C(CC(=O)O)N2C(=O)c3ccccc3C2=O)ccc1OC` (stereo unspecified): the IC50 at Phosphodiesterase 4 worked out at 1300 nM; in the series with PBMC, 35000 nM.

For `CCOc1cc(C(CC(=O)OC)N2C(=O)c3ccccc3C2=O)ccc1OC` (stereo unspecified), the IC50 against Phosphodiesterase 4 was found to be 220 nM; with Blood it was 4000 nM.

The compound `CCOc1cc([C@H](CS(C)(=O)=O)N2C(=O)c3cccc(NC(C)=O)c3C2=O)ccc1OC` displayed an IC50 with PBMC of 370 nM.

As to `O=C(Nc1c(Cl)cncc1Cl)c1ccc(OC(F)F)c(OCC2CC2)c1` [ROFLUMILAST], in the series with Rattus norvegicus [1], the ED50 was 0.9 mg/kg. Besides, the concentration for half-maximal inhibition (IC50) with PBMC is 0.02 nM.

In the case of `CCOc1cc(C(CC#N)N2C(=O)c3ccccc3C2=O)ccc1OC` (stereo unspecified), the IC50 stood at 40 nM on Phosphodiesterase 4, 240 nM in the series on PBMC and 490 nM in the series with Blood.

As to `COc1ccc(C(CS(C)(=O)=O)N2C(=O)c3ccccc3C2=O)cc1OC1CCCC1` (stereo unspecified), the IC50 against Phosphodiesterase 4 is 260 nM; in the series on PBMC, 1500 nM.

As to `CCOc1cc(C(CS(C)(=O)=O)N2C(=O)c3cccc(OC)c3C2=O)ccc1OC` (racemic), the IC50 against Phosphodiesterase 4 was 690 nM; in the series on PBMC it was 340 nM.

With `CCOc1cc(C(CS(C)(=O)=O)N2C(=O)c3cccc(N)c3C2=O)ccc1OC` (racemic), the “Ratio IC50” value in [2] is given as 6. Moreover, the IC50 against Phosphodiesterase 4 is 120 nM; with PBMC it was 370 nM; in the series on Blood it was 2200 nM.

Regarding `CCOc1cc(C(CC(N)=O)N2C(=O)c3ccccc3C2=O)ccc1OC` (stereo unspecified), the IC50 was determined as 1900 nM on Phosphodiesterase 4 and 10500 nM in the series on Blood.

With `CCOc1cc(C(CC#N)N2C(=O)c3cccc(NC(C)=O)c3C2=O)ccc1OC` (racemic), the IC50 at Phosphodiesterase 4 amounted to 130 nM; with PBMC, 440 nM; with Blood, 1600 nM.

On to `COC(=O)CC(c1ccc(OC)c(OC2CCCC2)c1)N1C(=O)c2ccccc2C1=O` (stereo unspecified), for which the IC50 turned out to be 1600 nM at Phosphodiesterase 4 and 1700 nM in the series with PBMC.

As to `CCOc1cc([C@@H](CC(N)=O)N2C(=O)c3cccc(NC(C)=O)c3C2=O)ccc1OC`, the results for the IC50 on Phosphodiesterase 4 and in the series with PBMC were 710 nM and 3000 nM, respectively.

With `CCOc1cc(C(CS(C)(=O)=O)N2C(=O)c3ccccc3C2=O)ccc1OC` (stereo unspecified), the IC50 on Phosphodiesterase 4 was determined as 220 nM; in the series with PBMC, 1300 nM; in the series on Blood it was 2500 nM.

As to `CCOc1cc(C(CS(C)(=O)=O)N2C(=O)c3cccc(NC(C)=O)c3C2=O)ccc1OC` (racemic), the IC50 with PBMC worked out at 190 nM; with Blood, 440 nM.

Take `COc1ccc(C(CC(=O)O)N2C(=O)c3ccccc3C2=O)cc1OC1CCCC1` (stereo unspecified): the IC50 came to 340 nM at Phosphodiesterase 4 and 36000 nM with PBMC.

For `CCOc1cc(C(CS(C)(=O)=O)N2C(=O)c3cccc(N(C)C)c3C2=O)ccc1OC` (racemic), the “Ratio IC50” value in series [2] is listed as 6. The 50% inhibitory concentration (IC50) worked out at 120 nM against Phosphodiesterase 4, 220 nM with PBMC and 1400 nM in the series on Blood.

For `CCOc1cc(C(CS(C)(=O)=O)N2C(=O)c3cccc(C)c3C2=O)ccc1OC` (racemic), the Ratio IC50 in series [2] came to 9. Besides, the IC50 on Phosphodiesterase 4 stood at 68 nM; in the series with PBMC, 270 nM; in the series on Blood it was 2400 nM.

For `CCOc1cc([C@@H](CS(C)(=O)=O)N2C(=O)c3cccc(NC(C)=O)c3C2=O)ccc1OC`, in [3], the Vd worked out at 2 L/kg. In addition, in series [4], the clearance was 8.33 mL/min/kg. Also, the IC50 on Cytochrome P450 2D6 was above 10000 nM; against Cytochrome P450 2C19, above 10000 nM; against Cytochrome P450 2C9, above 10000 nM; on Cytochrome P450 3A4 it was above 10000 nM; against Cytochrome P450 1A2, above 10000 nM; in the series on PBMC, 77 nM. The IC50 with Blood was 110 nM. The figures for the Cmax in series [5] and in series [9] were 1100 ng/mL and 6600 ng/mL, respectively. Also, the AUC was 14000 ng·h/mL in [6] and 11000 ng·h/mL in series [15]. This compound also had a bioavailability in series [7] of 64%. Besides, the figures for the 50% effective dose (ED50) with Rattus norvegicus [8] and with Rattus norvegicus [13] were 0.03 mg/kg and 0.3 mg/kg, respectively. The half-life is 3 h in series [10], above 1 h in series [14] and 5 h in [16]. The fraction unbound in series [11] is 0.1. In addition, the result with Rattus norvegicus [12] was Active.

A word on the IC50: it is the concentration needed to halve the response being measured. Read a low IC50 as inhibition by little substance. One may read the ED50 as the midpoint of the dose-response relation. As usually defined, the clearance is the volume of plasma or blood freed of the substance per unit of time. A lower clearance goes with a low capacity for elimination. As usually defined, the Cmax is the highest concentration seen after dosing. The term AUC denotes the area under the concentration-time curve, a measure of exposure. Read a low AUC as less exposure. Broadly, the bioavailability is dose-corrected exposure relative to a reference, in per cent. Low values mean little systemic uptake, high ones much systemic uptake. One may read the half-life as the time needed for the level to fall by half in the phase considered.
